Consider six compounds from ChEMBL document CHEMBL1153377, “8-Bromo-9-alkyl adenine derivatives as tools for developing new adenosine A2A and A2B receptors ligands” (Bioorg Med Chem, 2009).

For one assay, the target named is T1, Adenosine receptor A2b (Homo sapiens, UniProt P29275).
T1 sequence (P29275 whole entry): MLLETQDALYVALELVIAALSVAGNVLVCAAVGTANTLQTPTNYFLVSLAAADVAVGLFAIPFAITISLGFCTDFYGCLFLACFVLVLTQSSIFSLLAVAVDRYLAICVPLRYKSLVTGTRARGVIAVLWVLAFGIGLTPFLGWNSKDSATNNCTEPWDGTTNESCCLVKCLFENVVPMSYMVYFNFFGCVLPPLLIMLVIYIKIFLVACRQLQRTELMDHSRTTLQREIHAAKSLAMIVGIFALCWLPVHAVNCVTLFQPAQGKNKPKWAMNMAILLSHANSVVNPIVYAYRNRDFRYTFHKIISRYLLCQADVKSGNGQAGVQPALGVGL
As to the kind of experiment: Antagonist activity at human adenosine A2B receptor expressed in CHO cells assessed as inhibition of NECA-stimulated adenylyl cyclase activity. The assay is classed as functional, cell-based. The gist of the method: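 Membranes from CHO cells stably transfected with human A2B receptor, prepared by a single high-speed centrifugation of the homogenate, resuspended in 50 mM Tris/HCl pH 7.4 and used at once. Inhibition of NECA-stimulated adenylyl cyclase activity measured; IC50 converted to Ki by Cheng-Prusoff equation.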

Another assay deals with T2, Adenosine receptor A3 (Homo sapiens, UniProt P0DMS8).
T2 sequence (P0DMS8 whole entry): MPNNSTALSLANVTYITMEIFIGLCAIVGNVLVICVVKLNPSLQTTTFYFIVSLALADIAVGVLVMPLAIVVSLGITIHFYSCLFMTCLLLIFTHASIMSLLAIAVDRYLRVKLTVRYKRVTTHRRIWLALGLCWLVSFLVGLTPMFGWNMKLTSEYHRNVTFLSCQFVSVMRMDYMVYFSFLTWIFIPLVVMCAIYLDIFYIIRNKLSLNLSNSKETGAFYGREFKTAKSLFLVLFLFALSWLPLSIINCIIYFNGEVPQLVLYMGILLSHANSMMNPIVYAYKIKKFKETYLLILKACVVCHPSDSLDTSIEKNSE
Briefly: Displacement of [3H]NECA from human adenosine A3 receptor expressed in CHO cells. The assay is classed as cell-based. The gist of the method: (§1)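 CHO cells stably expressing human receptor; membranes from a two-step spin (1000 g, then 100,000 g), resuspended in binding buffer, stored -80 °C. Competition with [3H]NECA at 30 nM (A2A) or 10 nM (A3); nonspecific binding defined with […]. Ki derived from competition experiments.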

The next assay has as its target T3, Adenosine receptor A1 (Homo sapiens, UniProt P30542).
T3 sequence (P30542 whole entry): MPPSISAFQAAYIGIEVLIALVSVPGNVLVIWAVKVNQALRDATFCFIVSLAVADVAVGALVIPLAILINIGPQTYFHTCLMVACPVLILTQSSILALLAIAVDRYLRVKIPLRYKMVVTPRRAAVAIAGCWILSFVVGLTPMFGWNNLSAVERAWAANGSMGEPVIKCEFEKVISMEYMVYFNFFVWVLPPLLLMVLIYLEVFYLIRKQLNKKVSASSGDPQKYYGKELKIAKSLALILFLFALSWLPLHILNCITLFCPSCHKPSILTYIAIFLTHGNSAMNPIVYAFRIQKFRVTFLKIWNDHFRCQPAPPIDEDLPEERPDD
As to the kind of experiment: Displacement of [3H]CCPA from human adenosine A1 receptor expressed in CHO cells. Format: cell-based. The method in brief: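 Membranes from CHO cells stably expressing human A1 receptor (1000 g spin to clear nuclei, then 100,000 g pellet, stored -80 °C in binding buffer). Competition binding with 1 nM [3H]CCPA; nonspecific binding defined with 1 mM theophylline. Ki calculated from competition curves.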

Another assay deals with Adenosine receptor A2a (Homo sapiens, UniProt P29274). Briefly: Displacement of [3H]NECA from human adenosine A2A receptor expressed in CHO cells. Format: cell-based. The gist of the method: as §1
Sequence of Adenosine receptor A2a (P29274 whole entry): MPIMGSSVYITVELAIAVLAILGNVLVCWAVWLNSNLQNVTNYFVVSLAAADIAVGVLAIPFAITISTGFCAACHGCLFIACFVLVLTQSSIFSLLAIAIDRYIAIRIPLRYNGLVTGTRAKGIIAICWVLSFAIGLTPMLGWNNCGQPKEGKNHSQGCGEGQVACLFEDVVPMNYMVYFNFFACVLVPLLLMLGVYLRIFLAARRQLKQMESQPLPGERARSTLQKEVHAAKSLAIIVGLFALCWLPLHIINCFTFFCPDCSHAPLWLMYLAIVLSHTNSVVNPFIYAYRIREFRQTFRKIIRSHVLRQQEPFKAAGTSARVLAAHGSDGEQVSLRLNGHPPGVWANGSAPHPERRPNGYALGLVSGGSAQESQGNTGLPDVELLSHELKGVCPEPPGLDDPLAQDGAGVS

With `Nc1ncnc2c1nc(Br)n2Cc1ccccc1`, the Ki was greater than 30 µM on Adenosine receptor A2b, no less than 100 µM at Adenosine receptor A3, 6.7 µM on Adenosine receptor A1 and 6.1 µM on Adenosine receptor A2a.
With `Nc1ncnc2c1ncn2CCc1ccccc1`, the Ki was greater than 30 µM at Adenosine receptor A2b, greater than 100 µM on Adenosine receptor A3, greater than 100 µM on Adenosine receptor A1 and 9.6 µM on Adenosine receptor A2a.
Regarding `Nc1ncnc2c1nc(Br)n2CCc1ccccc1`, the Ki on Adenosine receptor A2b was greater than 30 µM; at Adenosine receptor A3, greater than 30 µM; on Adenosine receptor A1, 12 µM; on Adenosine receptor A2a it was 4.9 µM.
With `Nc1ncnc2c1nc(Br)n2CC(O)CO` (centres undefined), the Ki is 7.1 µM at Adenosine receptor A2b, no less than 100 µM at Adenosine receptor A3, 16 µM on Adenosine receptor A1 and 4 µM at Adenosine receptor A2a.
The corresponding values for `Nc1ncnc2c1ncn2Cc1ccccc1` [9-BENZYL-9H-ADENINE] are greater than 30 µM, greater than 100 µM, greater than 100 µM and 8.5 µM.
Turning to `Nc1ncnc2c1ncn2C[C@H](O)CO` [(S)-DHPA], the Ki on Adenosine receptor A2b was greater than 30 µM; at Adenosine receptor A3, greater than 100 µM; at Adenosine receptor A1, greater than 100 µM; at Adenosine receptor A2a, 8.5 µM.
